ChEMBL document CHEMBL1122721, “Synthesis and antiarrhythmic activity of new 1-[1-[2-[3-(alkylamino)-2-hydroxypropoxy]phenyl]vinyl]-1 H-imidazoles and related compounds” (J Med Chem, 1984)

Tests used:
[1] = target: Adrenergic receptor beta (Cavia porcellus); assay: Beta adrenergic receptor blocking activity measured by the chronotropic effect was determined 1 hr after pretreatment of the right atria in guinea pig
Cavia porcellus [2] = species: Cavia porcellus; assay: Maximal follow rate showing the contractile frequencies of atria to electrical stimulation 10 min after incubation with right atria of guinea pig.; type: functional
How it was run: (§1)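 Isolated right atria driven by electrical stimulation (Dawes' method). Maximal follow rate, the highest contractile frequency the atria follow, measured as an index of refractory period 10 min after incubation with compound.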

[3] = target: Adrenergic receptor beta (Cavia porcellus); assay: Beta adrenergic receptor blocking activity measured by the inotropic effect was determined 1 hr after pretreament of the right atria in guinea pig
Mus musculus [4] = assay: Compound was evaluated for ventricular extrasystole activity, 3 min before aconitine infusion, at a dose of 3 mg/kg, intravenously administered in mice; S=significant antiarrhythmic effect; type: functional, organism-based; design: dose 3 mg/kg; conditions: Heart
How it was run: (§2)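 Aconitine arrhythmia model in pentobarbital-anesthetized male mice (20-35 g). Test compound was given iv 3 min or po 30 min before continuous tail-vein infusion of aconitine (0.685 µg/min). Lead II ECG recorded; onset times of ventricular extrasystole (VES) and ventricular tachycardia (VT) were measured.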

[5] = Lethal dose in mice (LD50) (following i.v. dosing); conditions: mouse, in vivo, iv
Mus musculus [6] = assay: Compound was evaluated for ventricular tachycardia activity in intravenously administered mice, 3 min before aconitine infusion, at a dose of 3 mg/kg; S=significant antiarrhythmic effect; type: functional, organism-based; design: dose 3 mg/kg; conditions: Heart
How it was run: as §2

Canis familiaris [7] = species: Canis familiaris; assay: Duration of ischemic arrhythmias in dogs determined in minutes.
Canis familiaris [8] = assay: Effect on ischemic arrhythmias was studied in dogs. 3 mg/kg was injected intravenously and percent sinus beats before compound administration, was reported.; type: functional, Canis lupus familiaris; conditions: route intravenous
How it was run: (§3)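 Conscious dogs with ischemic ventricular arrhythmias persisting for 24 h after a glass bead was inserted into a coronary artery. Compound was given iv or orally. Lead II ECG recorded continuously by telemetry. Percent sinus beats taken before and after dosing, plus duration of effect (min).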

Mus musculus [9] = assay: Compound was evaluated for ventricular extrasystole, 30 min before aconitine infusion, at a dose of 30 mg/kg, perorally administered in mice; S=significant antiarrhythmic effect; type: functional, organism-based; design: dose 30 mg/kg; conditions: Heart
How it was run: as §2

Canis familiaris [10] = assay: Effect on ischemic arrhythmias was studied in dogs. 3 mg/kg was injected intravenously and percent sinus beats after compound administration, was reported.; type: functional, Canis lupus familiaris; conditions: route intravenous
How it was run: as §3

Mus musculus [11] = assay: Compound was evaluated for ventricular tachycardia activity in intravenously administered mice, 3 min before aconitine infusion, at a dose of 10 mg/kg; S=significant antiarrhythmic effect; type: functional, organism-based; design: dose 10 mg/kg; conditions: Heart
How it was run: as §2

Mus musculus [12] = assay: Compound was evaluated for ventricular extrasystole activity, 3 min before aconitine infusion, at a dose of 10 mg/kg, intravenously administered in mice; S=significant antiarrhythmic effect; type: functional, organism-based; design: dose 10 mg/kg; conditions: Heart
How it was run: as §2

Canis familiaris [13] = assay: Effect on ischemic arrhythmias was studied in dogs, by glass bead method. 60 mg/kg was administered perorally and percent sinus beats before compound administration, was reported.; type: functional, Canis lupus familiaris; conditions: route oral
How it was run: as §3

Canis familiaris [14] = assay: Effect on ischemic arrhythmias was studied in dogs, by glass bead method. 60 mg/kg was administered perorally and percent sinus beats after compound administration, was reported.; type: functional, Canis lupus familiaris; conditions: route oral
How it was run: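 Conscious dogs; ventricular arrhythmias induced by inserting a glass bead into a coronary artery, with marked arrhythmias persisting for 24 h. Compound given orally. Lead II ECG recorded continuously by telemetry. Percent sinus beats measured before and after dosing, and duration of effect in min recorded.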

Cavia porcellus [15] = species: Cavia porcellus; assay: Effect on maximal follow rate showing the contractile frequencies of atria to electrical stimulation 10 min after incubating compound with right atria of guinea pig; type: functional
How it was run: as §1

Mus musculus [16] = assay: Compound was evaluated for ventricular tachycardia activity in perorally administered mice, 30 min before aconitine infusion, at a dose of 30 mg/kg; S=significant antiarrhythmic effect; type: functional, organism-based; design: dose 30 mg/kg; conditions: Heart
How it was run: as §2

Mus musculus [17] = assay: Compound was evaluated for ventricular tachycardia activity in perorally administered mice, 30 min before aconitine infusion, at a dose of 10 mg/kg; S=significant antiarrhythmic effect; type: functional, organism-based; design: dose 10 mg/kg; conditions: Heart
How it was run: as §2

Mus musculus [18] = assay: Compound was evaluated for ventricular extrasystole, 30 min before aconitine infusion, at a dose of 10 mg/kg, perorally administered in mice; S=significant antiarrhythmic effect; type: functional, organism-based; design: dose 10 mg/kg; conditions: Heart
How it was run: as §2

SMILES	pA2 [1]	pA2 [3]	Decrease (Cavia porcellus [2]) [%]	other results
C=C(c1c(C)ccc(C)c1OCC(O)CNC(C)(C)C)n1ccnc1 (stereo not drawn)	6.36	6.47	17.1	–
CC(C)=C(c1cc(Cl)ccc1OCC(O)CNC(C)C)n1ccnc1 (stereo not drawn)	4.9	5.19	21.6	–
C=C(c1cc(Cl)ccc1OCC(O)CNC(C)C)n1cccn1 (stereo not drawn)	6.76	6.74	14.3	–
C=C(c1cccc(OC)c1OCC(O)CNC(C)(C)C)n1cnc2ccccc21 (stereo not drawn)	7.03	7.03	39.2	Activity (Mus musculus [4]): Anti-arrhythmic; LD50 [5]: 19.8 mg/kg; Activity (Mus musculus [6]): Anti-arrhythmic
C=C(c1ccccc1OCC(O)CNC(C)C)n1cncn1 (stereo not drawn)	6.12	6.33	–	Duration (Canis familiaris [7]): 15 min; Activity (Mus musculus [4]): Anti-arrhythmic; Sinus beats (Canis familiaris [8]): 9.8%; Activity (Mus musculus [9]): Anti-arrhythmic; Sinus beats (Canis familiaris [10]): 28.3%; Activity (Mus musculus [6]): Anti-arrhythmic
C=C(c1ccccc1OCC(O)CNC(C)(C)C)n1ccnc1C (stereo not drawn)	6.97	6.97	27.1	–
C=C(c1ccccc1OCC(O)CN(C)C)n1ccnc1 (stereo not drawn)	5.41	6.12	30.7	LD50 [5]: 45.4 mg/kg; Activity (Mus musculus [11]): Anti-arrhythmic; Activity (Mus musculus [12]): Anti-arrhythmic
C=C(c1ccccc1OCC(O)CNC(C)C)n1cccn1 (stereo not drawn)	7.44	7.75	21.6	–
C=C(c1ccc(Cl)cc1OCC(O)CNC)n1ccnc1 (stereo not drawn)	6.19	6.21	17.8	–
CC(C)NCC(O)COc1cccc2ccccc12 (stereo not drawn) [PROPRANOLOL]	–	–	–	Sinus beats (Canis familiaris [13]): 12%; Sinus beats (Canis familiaris [14]): 51.6%; Activity (Mus musculus [9]): Anti-arrhythmic; Activity (Mus musculus [11]): Anti-arrhythmic; Decrease (Cavia porcellus [15]): 33.5%; Activity (Mus musculus [12]): Anti-arrhythmic
C=C(c1ccccc1OCC(O)CNC(C)C)n1c(C)cnc1CC (stereo not drawn)	5.8	6.17	9.1	–
C=C(c1ccccc1OCC(O)CNC(C)C)n1cnc2ccccc21 (stereo not drawn)	6.67	6.46	16.8	–
C=C(c1cccc(C)c1OCC(O)CNC(C)(C)C)n1ccnc1 (stereo not drawn)	5.81	5.62	46.6	Activity (Mus musculus [4]): Anti-arrhythmic; LD50 [5]: 23.1 mg/kg; Activity (Mus musculus [9]): Anti-arrhythmic; Activity (Mus musculus [6]): Anti-arrhythmic; Activity (Mus musculus [16]): Anti-arrhythmic
C=C(c1c(Cl)cc(Cl)cc1OCC(O)CNC(C)C)n1ccnc1 (stereo not drawn)	6.44	6.27	19.6	–
C=C(c1cc(C)cc(C)c1OCC(O)CNC(C)(C)C)n1ccnc1 (stereo not drawn)	5.55	6.58	31.8	Activity (Mus musculus [4]): Anti-arrhythmic; LD50 [5]: 15.9 mg/kg; Activity (Mus musculus [6]): Anti-arrhythmic
C=C(c1ccccc1OCC(O)CNC(C)C)n1ccc(=O)cc1 (stereo not drawn)	6.2	6.19	13	–

SMILES	pA2 [1]	pA2 [3]	Decrease (Cavia porcellus [2]) [%]	other results
C=C(c1ccccc1OCC(O)CN1CCCC1)n1ccnc1 (stereo not drawn)	6.13	6.15	16.7	–
C=C(c1cc(Cl)cc(C)c1OCC(O)CNC(C)(C)C)n1ccnc1 (stereo not drawn)	5.49	5.04	27.3	–
C=C(c1ccccc1OCC(O)CNC(C)(C)C)n1cccn1 (stereo not drawn)	8.1	8.01	–	Activity (Mus musculus [11]): Anti-arrhythmic
C=C(c1ccccc1OCC(O)CNC(C)(C)C)n1ccnc1 (stereo not drawn)	7.69	8.01	14.1	–
C=C(c1cc(Cl)cc(Cl)c1OCC(O)CNC(C)(C)C)n1ccnc1 (stereo not drawn)	6.3	6.51	27.1	–
CC(C)NCC(O)COc1ccccc1Cn1cccn1 (stereo not drawn)	7.42	7.54	28.7	–
C=C(c1c(C)ccc(C)c1OCC(O)CNC(C)C)n1ccnc1 (stereo not drawn)	6.23	6.43	35.7	Activity (Mus musculus [4]): Anti-arrhythmic; LD50 [5]: 30.7 mg/kg; Activity (Mus musculus [6]): Anti-arrhythmic
CC(C)NCC(O)COc1ccccc1Cn1ccnc1 (stereo not drawn)	6.69	6.66	14.2	–
C=C(c1c(C)c(C)cc(Cl)c1OCC(O)CNC(C)(C)C)n1ccnc1 (stereo not drawn)	6.18	6.21	31.9	Activity (Mus musculus [4]): Anti-arrhythmic; LD50 [5]: 18.8 mg/kg; Activity (Mus musculus [6]): Anti-arrhythmic
C/C=C(\c1ccccc1OCC(O)CNC(C)(C)C)n1ccnc1 (stereo not drawn)	7.19	7.3	14.5	–
CC(C)NCC(O)COc1ccccc1C(C)n1ccnc1 (stereo not drawn)	6.9	6.83	15.6	–
C=C(c1ccccc1OCC(O)CNC(C)C)n1cnc(C(=O)OCC)c1C (stereo not drawn)	6.15	6.37	–	–
C=C(c1ccccc1OCC(O)CNC(C)(C)C)n1cnc2ccccc21 (stereo not drawn)	7.29	7.08	–	Activity (Mus musculus [4]): Anti-arrhythmic; Activity (Mus musculus [6]): Anti-arrhythmic
C=C(c1c(Cl)ccc(Cl)c1OCC(O)CNC(C)(C)C)n1ccnc1 (stereo not drawn)	5.27	5.41	26.3	–
C=C(c1cc(Cl)cc(C)c1OCC(O)CNC(C)C)n1ccnc1 (stereo not drawn)	5.22	5.93	37.9	Activity (Mus musculus [4]): Anti-arrhythmic; LD50 [5]: 48.8 mg/kg; Activity (Mus musculus [6]): Anti-arrhythmic

Now from value to compound, other results behind:

pA2 [1]	pA2 [3]	SMILES	Decrease (Cavia porcellus [2]) [%]	other results
6.24	6.24	C=C(c1ccccc1OCC(O)CNC(C)C)n1ccnc1C (stereo not drawn)	15	–
5.66	5.63	C=C(c1cccc(Cl)c1OCC(O)CNC(C)C)n1ccnc1 (stereo not drawn)	28.2	–
5.55	6.31	C=C(c1cc(C)cc(C)c1OCC(O)CNC(C)C)n1ccnc1 (stereo not drawn)	25.9	–
6.5	6.64	C=C(c1cc(Cl)cc(Cl)c1OCC(O)CNC(C)C)n1ccnc1 (stereo not drawn)	27.5	–
6.3	6.41	C=C(c1cc(Cl)ccc1OCC(O)CNC(C)C)n1ccnc1 (stereo not drawn)	27.1	–
6.89	6.89	C=C(c1ccccc1OCC(O)CNC(C)C)n1ccnc1 (stereo not drawn)	27.1	–
6.26	6.41	C=C(c1cccc(OC)c1OCC(O)CNC(C)C)n1cnc2ccccc21 (stereo not drawn)	22.3	–
4.46	5.19	C=C(c1c(Cl)ccc(Cl)c1OC[C@H](O)CNC(C)C)n1ccnc1.Cl	–	Activity (Mus musculus [4]): Anti-arrhythmic; Decrease (Cavia porcellus [15]): 39.5%; Activity (Mus musculus [17]): Anti-arrhythmic; Activity (Mus musculus [6]): Anti-arrhythmic
6.52	6.76	C/C=C(\c1ccccc1OCC(O)CNC(C)C)n1ccnc1 (stereo not drawn)	18.6	–
5.08	5.05	C=C(c1c(Cl)ccc(Cl)c1OC[C@@H](O)CNC(C)C)n1ccnc1.Cl	–	Activity (Mus musculus [18]): Anti-arrhythmic; Decrease (Cavia porcellus [15]): 40.3%; Activity (Mus musculus [12]): Anti-arrhythmic; Activity (Mus musculus [17]): Anti-arrhythmic; Activity (Mus musculus [6]): Anti-arrhythmic
6.64	6.23	C=C(c1cc(Cl)c(Cl)cc1OCC(O)CNC(C)C)n1ccnc1 (stereo not drawn)	23.8	–
6.64	6.99	C=C(c1cccc(OC)c1OCC(O)CNC(C)C)n1ccnc1 (stereo not drawn)	29	–
7.19	7.16	C=C(c1ccccc1OCC(O)CNC(C)C)n1cnc(C)c1 (stereo not drawn)	–	Activity (Mus musculus [6]): Anti-arrhythmic
5.86	5.95	C=C(c1ccc(Cl)cc1OCC(O)CNC(C)C)n1ccnc1 (stereo not drawn)	26.3	–
